Data set [1] concerns MDA-MB-231. Kind of data set: Induction of opsonization in human MDA-MB-231 cells assessed as increase in recruitment of anti-DNP antibody to cell surface at 1 uM measured after 5 to 10 mins at pH 6 to 7.4 by AlexaFluor-488-conjugated anti-DNP antibody based flow cytometry. The data set is classed as functional. The procedure, abridged: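 Conjugate pre-incubated 1 h RT at 20 μM in 5 mM sodium phosphate pH 9.0, diluted, then pH adjusted with citrate buffer. MDA-MB-231 (350000 cells, suspension) exposed to 1 μM for 5 or 10 min, 37 °C, pH 7.4 or 6.0, washed, stained with 25 μg/mL anti-DNP-A488 30 min at 4 °C, PFA-fixed. Flow cytometry, ≥3000 events; fold over pH 7.4 antibody-only cells.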

The subject of data set [2] is MDA-MB-231. The experiment in a line: Cytotoxicity against human MDA-MB-231 cells assessed as increase in cell lysis at 0.5 to 1 uM incubated for 5 mins at pH 6 to 7.4 followed by compound washout prior to human haNK cell addition at 5:1 effector to target ratio measured after 4 hrs by LDH release assay. Conditions: mda-mb-231, pH 6, 4 h. Format: cell-based. Background: Release of lactate dehydrogenase indicates damage to the cell membrane.

Data set [3] concerns MDA-MB-231. The experiment in a line: Induction of opsonization in human MDA-MB-231 cells assessed as increase in recruitment of anti-DNP antibody to cell surface at 1 uM measured after 1 hr at pH 6 to 7.4 by AlexaFluor-488-conjugated anti-DNP antibody based flow cytometry. Format: functional. (In flow cytometry, cells or beads pass a laser one at a time.)
Data set [4] deals with MDA-MB-231. Kind of data set: Induction of antibody dependent cytotoxicity against human MDA-MB-231 cells assessed as cell lysis at 1 uM incubated for 5 mins at pH 6 followed by compound washout prior to anti-DNP antibody addition for 30 mins and subsequent human PBMC addition at 5:1 effector to target ratio measured after 4 hrs by LDH release assay relative to control. Format: functional.

Data set [5] relates to MDA-MB-231. The experiment in a line: Induction of opsonization in human MDA-MB-231 cells assessed as increase in recruitment of anti-DNP antibody to cell surface at 1 uM preincubated for 5 mins at pH 6 to 7.4 followed by pooled human serum addition and measured in presence of FITC-labeled anti-human IgG antibody based flow cytometry. Format: functional. The procedure, abridged:
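300000 MDA-MB-231 in suspension exposed to 1 μM conjugate 5 min, 37 °C, pH 7.4 or 6.0; washed; blocked with human IgG isotype control 100 μg/mL, 20 min 4 °C; 12.5% pooled human complement serum 20 min 4 °C; then 25 μg/mL FITC anti-human IgG 30 min 4 °C; PFA-fixed, flow cytometry; fold over pH 7.4 serum-only.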

The source made the active and inactive calls. The rule behind the calls is not given here. Peptide text beside a SMILES is read from it. * marks the point of attachment. Dnp = O=[N+]([O-])c1ccc(*)c([N+](=O)[O-])c1

On to `CC[C@H](C)[C@H](NC(=O)[C@@H]1CCCN1C(=O)[C@H](CC(N)=O)NC(=O)[C@H](CCC(N)=O)NC(=O)[C@H](CCC(=O)O)NC(=O)[C@@H](N)CCCCNc1ccc([N+](=O)[O-])cc1[N+](=O)[O-])C(=O)N[C@@H](Cc1ccc(O)cc1)C(=O)N[C@@H](Cc1c[nH]c2ccccc12)C(=O)N[C@@H](C)C(=O)N[C@@H](CCCNC(=N)N)C(=O)N[C@@H](Cc1ccc(O)cc1)C(=O)N[C@@H](C)C(=O)N[C@@H](CC(=O)O)C(=O)N[C@@H](Cc1c[nH]c2ccccc12)C(=O)N[C@@H](CC(C)C)C(=O)N[C@@H](Cc1ccccc1)C(=O)N[C@H](C(=O)N[C@H](C(=O)N1CCC[C@H]1C(=O)N[C@@H](CC(C)C)C(=O)N[C@@H](CC(C)C)C(=O)N[C@@H](CC(C)C)C(=O)N[C@@H](CC(C)C)C(=O)N[C@@H](CCC(=O)O)C(=O)N[C@@H](CC(C)C)C(=O)N[C@@H](C)C(=O)N[C@@H](CC(C)C)C(=O)N[C@@H](CC(C)C)C(=O)N[C@H](C(=O)N[C@@H](CC(=O)O)C(=O)N[C@@H](C)C(=O)N[C@@H](CC(=O)O)C(=O)N[C@@H](CCC(=O)O)C(=O)NCC(=O)N[C@H](C(=O)NCC(N)=O)[C@@H](C)O)C(C)C)[C@@H](C)O)[C@@H](C)O` (H-K(Dnp)EQNPIYWARYADWLFTTPLLLLELALLVDADEGTG-NH2), for which the result in the data set on MDA-MB-231 [1], in the data set with MDA-MB-231 [3] and with MDA-MB-231 [5] was Active. The Activity entry in the data set on MDA-MB-231 [2] is listed as “Non-Toxic”; with MDA-MB-231 [4], 40%.

The record behind these values is ChEMBL document CHEMBL4354869, “pH-Dependent Grafting of Cancer Cells with Antigenic Epitopes Promotes Selective Antibody-Mediated Cytotoxicity” (J Med Chem, 2020).
